Bioassay records from PubChem.
A selection: hits, their analogues and other compounds. The true share with any hit is near 3.5%.
MrgX1 ag = agonists of human MrgX1 receptor, primary screen, HEK293 cells, Fluo-4 calcium flux | Fluo-4 calcium fluorescence, agonist mode; hits give high values | B-score at 10 µM | hit rate 0.44% among 310,000;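 active means calcium response B-score plate-corrected fluorescence ratio at least 3 library SD, with starting fluorescence B-score inside 5 SD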
Target sequence (Q96LB2 whole entry, looked up): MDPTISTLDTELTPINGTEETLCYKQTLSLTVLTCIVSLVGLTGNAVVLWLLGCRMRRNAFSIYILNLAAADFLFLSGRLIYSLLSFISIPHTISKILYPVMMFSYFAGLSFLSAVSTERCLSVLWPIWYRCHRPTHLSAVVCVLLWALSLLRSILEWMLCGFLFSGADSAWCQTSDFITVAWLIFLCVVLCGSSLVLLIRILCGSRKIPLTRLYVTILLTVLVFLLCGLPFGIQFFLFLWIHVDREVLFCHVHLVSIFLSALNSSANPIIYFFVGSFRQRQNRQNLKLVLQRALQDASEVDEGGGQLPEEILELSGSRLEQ
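Assay system: stable human MrgX1 HEK293 cell line. Quantity: 15,000 cells per well. Schedule: cells plated overnight, dye loaded 0.5 h 37 °C, 0.5 h room temperature. Detection: Fluo-4 NW calcium-flux fluorescence, kinetic read. Read-out basis: peak-minus-minimum fluorescence over baseline, converted to B scores. Control set: positive and negative control wells on each plate.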
RGS4 pot = RGS4 potentiators or activators, primary screen, cell-based, HEK293 M3R inducible RGS4, calcium flux | carbachol calcium flux Fluo4; hits give low values | B-score at 10 µM | hit rate 0.92% among 310,000;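 active means B-score of the integrated calcium signal more than 4 SD below the library mean, with starting fluorescence not abnormally high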;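 further: negative B-score means reduced calcium response which marks RGS4 activation or potentiation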
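System – HEK293 FlpIn-TREx cells, stable M3R, doxycycline-inducible RGS4 · Reagent – ECmax carbachol challenge · Times – compound preincubation 20 min at room temperature before agonist · Technique – Fluo4 fluorescence kinetic imaging of calcium · Measure – B score of integrated Fluo4 ratio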
MrgX1 allo act = positive allosteric modulators of MrgX1, primary screen, HEK293 cells, Fluo-4 calcium flux; B-score at 10 µM; FDSS; hits give high values; hit rate 0.63% among 310,000; Mas-related G-protein coupled receptor member X1 (Homo sapiens), Q96LB2;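 active means plate-corrected calcium response at least 3 library SD above typical, normal starting fluorescence, not activating the receptor alone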;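 further: compound read alongside a low EC10 to EC30 dose of BAM8-22 agonist; peak minus trough fluorescence over baseline measured at the second addition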
MrgX1 antag = antagonists of human MrgX1 receptor, primary screen, HEK293 cells, Fluo-4 calcium flux; BAM8-22 antagonism; hits give low values; B-score at 10 µM; hit rate 1.3% among 310,000; AID 588676, 2011;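 active means calcium-response B-score plate-corrected more than 3 library SD below zero, starting fluorescence within 5 deviations, no agonist response on first addition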;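 further: peak minus trough fluorescence over baseline after final BAM8-22 challenge near maximal dose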
RGS4 inh = RGS4 inhibitors, primary screen, cell-based, HEK293 M3R inducible RGS4, calcium flux | B-score at 10 µM | Fluo-4 calcium flux; hits give high values; triggered by carbachol at its EC20 | Regulator of G-protein signaling 4 (Homo sapiens), P49798 | hit rate 0.45% among 310,000;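 active means B-score, a plate-corrected calcium signal, over three deviations above library mean, with baseline fluorescence within five deviations of library mean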;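 further: RGS4 expression induced by doxycycline in cells with stable M3 receptor; B-score is computed from the integrated fluorescence ratio over baseline after carbachol; higher B-score means a larger calcium signal and so more RGS4 inhibition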
Target sequence (P49798 whole entry, looked up): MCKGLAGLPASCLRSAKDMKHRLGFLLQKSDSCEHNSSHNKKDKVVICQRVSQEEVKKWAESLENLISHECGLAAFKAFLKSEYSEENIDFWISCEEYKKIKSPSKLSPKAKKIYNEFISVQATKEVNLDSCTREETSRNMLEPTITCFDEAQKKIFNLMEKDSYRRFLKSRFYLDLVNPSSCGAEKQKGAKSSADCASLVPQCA
A number is an active result; – = inactive; · = no result shown.

SMILES | MrgX1 ag | RGS4 pot | MrgX1 allo act | MrgX1 antag | RGS4 inh
O=C(O)/C=C/C(=O)c1ccc2c(c1)CCc1ccccc1-2 | – | – | – | -5.21 | –
Cc1ccsc1CN(C(=O)c1ccccc1)C1CCS(=O)(=O)C1 (centres undefined) | – | – | – | – | –
O=C(/C=C/c1c(F)cccc1Cl)NCc1ccco1 | – | – | – | -4.5 | –
Cc1ccc(C2CC(=O)NC(SCC(=O)Nc3nccs3)=C2C#N)cc1 (centres undefined) | – | – | – | – | –
O=C(c1ccc(Cl)cc1[N+](=O)[O-])N(Cc1ccccc1)Cc1ccccc1 | – | – | – | – | –
O=C(COC(=O)c1ccc(CNS(=O)(=O)c2ccc(F)c(Cl)c2)cc1)NC1CCCCCCC1 | – | – | – | – | –
CCOc1ccc(C(=O)NCC(=O)NNC(=O)C2COc3ccccc3O2)cc1OCC (centres undefined) | – | – | – | -5.4 | –
COCCCN(Cc1ccco1)C(=O)Cn1ncc2c(=O)oc3ccc(C)cc3c21 | – | – | – | – | –
COC(=O)C1=C(N)Oc2cc(C)n(Cc3cccnc3)c(=O)c2C1c1cc(OC)ccc1OC (centres undefined) | – | – | – | – | –
CCC(=O)OC1(C)C(=O)C=C2C=C(CCCCNC(=O)OC(C)(C)C)OC=C2C1=O (centres undefined) | – | – | – | – | –
C[C@@H](NC(=O)/C(C#N)=C/c1ccc(O)c(O)c1)c1ccccc1 | – | · | – | – | ·
Nc1ncc2c(n1)-c1ccoc1CC2 | – | – | – | – | –
O=C1c2ccccc2-c2cccc(NS(=O)(=O)c3ccc(C(F)(F)F)cc3)c21 | – | -7 | – | – | –
COc1ccc(-c2csc3ncnc(N4CCN(c5ccc(OC)cc5)CC4)c23)cc1 | – | – | – | – | –
Cc1ccc(C(=O)NNc2cc(=O)n(C)c(=O)n2C)cc1C | – | – | – | -5.1 | –
COc1ccc(OC(=O)c2cnn(-c3ccccc3)c2C)cc1 | – | – | – | – | –
CCOC(=O)C(=Cc1c[nH]c2ccc(S(=O)(=O)N(C)C)cc12)C(=O)OCC | – | – | 6.74 | – | –
COc1ccccc1C(C)NCC(=O)NC(=O)NCc1ccco1 (centres undefined) | – | – | – | – | –
Cc1ccccc1NC(=O)/C(=C/c1ccccc1)c1ccccc1 | – | – | 8.1 | – | –
C#CCOCCOCCOCCNc1nc(N2CCN(C(=O)CCCCCCCCCCNC(=O)[C@H]([C@@H](C)CC)n3cc(CCCCN=C(N)N)nn3)CC2)nc(N2CCN(C(=O)CCCCCCCCCCNC(=O)[C@H](CCCCN)n3cc(C[C@@H](C)CC)nn3)CC2)n1 | 61 | · | – | – | ·
Cc1ccc2sc(NNC(=O)c3cc(=O)c4ccccc4o3)nc2c1C | – | – | – | -8.74 | –
COc1ccc(CCNC(=O)c2cc(-c3ccc(Cl)c(Cl)c3)oc2C)cc1 | – | – | – | – | –
CCOC(=O)c1cnc2c(C(=O)OC)cccc2c1NCc1cccnc1 | – | -7.01 | – | – | –
COc1ccccc1NC1=C(Cl)C(=O)N(C2CCCCC2)C1=O | – | – | 7.6 | – | –
CC1CCN(C(=O)c2ccc3c(c2NCCO)C(=O)c2ccccc2C3=O)CC1 | – | – | 9.9 | – | –
SMILES | MrgX1 ag | RGS4 pot | MrgX1 allo act | MrgX1 antag | RGS4 inh
COc1cc(OC)c(/C=C2\SC(=O)N(CC(=O)Nc3ccccc3F)C2=O)c(OC)c1 | – | – | – | – | –
CC(C)(C)n1nnnc1C(c1ccccc1F)N(Cc1ccco1)CC1CCCO1 (centres undefined) | – | – | – | – | –
CN(C)CC#CCC(O)(c1ccccc1)c1ccccc1 | – | – | – | – | –
O=C(Nc1ccccc1)c1ccc(CSc2ncccn2)cc1 | – | – | – | – | –
O=C(/C(=C/c1ccccc1)n1cncn1)c1ccc(Cl)cc1Cl | 27 | – | – | – | –
O=C(CNC(=O)c1ccc(F)cc1)Nc1ccccc1C(F)(F)F | – | – | – | – | –
O=C(NNC(=S)NC(=O)c1ccccc1)c1ccc([N+](=O)[O-])cc1 | 76.7 | – | – | – | –
CCOc1ccc(C(=O)NNC2CC(=O)N(CCc3ccccc3)C2=O)cc1OC (centres undefined) | – | – | – | -5.46 | –
COc1ccc(-c2n(CC(=O)OC3CC(C)CCC3C(C)C)c3ccccc3[n+]2C)cc1 (centres undefined) | · | -7.3 | · | · | –
O=C(Nc1nccs1)C1CC(=O)N(c2ccc(F)cc2)C1 (centres undefined) | – | – | – | – | –
O=C(Cc1ccc(F)cc1)NC1CCS(=O)(=O)C1 (centres undefined) | – | – | – | – | –
Cc1nn(-c2ccccc2)c(C)c1NC(=O)COC(=O)c1cc(Br)ccc1O | – | -7.2 | – | – | –
COc1ccc(OC(C)c2ccc(C#N)c(=O)[nH]2)cc1 (centres undefined) | – | – | – | – | –
COc1ccc2[nH]c3c(c2c1)CCN1C(=O)N([C@@H](C)C(=O)NCc2ccccc2OC)C(=O)[C@]31C | – | – | – | – | –
COc1ccc(NC(=O)CN(C)C(=O)c2cc(-c3ccncc3)nc3ccccc23)cc1 | – | – | – | – | –
O=C(NCc1ccncc1)c1ccc(Br)cc1 | – | – | – | – | –
CCc1ccc(C2C(C#N)=C(N)SC(N)=C2C#N)s1 | – | – | – | -6.1 | –
Cc1ccc(C(=O)Nc2ccccc2[N+](=O)[O-])cc1S(=O)(=O)N1CCOCC1 | – | – | 8.03 | – | –
CSc1ncccc1C(=O)NCCc1ccccc1 | – | – | – | – | –
O=C(CN1C(=O)NC2(CCCC2)C1=O)Nc1ccccc1 | – | – | – | – | –
Cc1ccccc1Cn1ccc(NC(=O)CCSc2nc(-c3ccco3)cc(C(F)(F)F)n2)n1 | – | – | – | – | –
COc1ccc(N2CC(C(=O)N/N=C/c3cccs3)CC2=O)cc1 (centres undefined) | – | – | – | -6.06 | –
COc1ccc(OC)c(CNC(=O)C2CCC(=O)N2C(C)C)c1 (centres undefined) | – | – | – | – | –
C/C(=N/NC(=O)c1ccncc1)C1=C(O)CC(C)(C)CC1=O | – | – | – | -4.7 | –
O=C(NN1C(=O)/C(=C/c2ccc(O)c(O)c2)SC1=S)c1ccccc1 | 31.8 | – | – | – | –
Cc1ccc(C(=O)N/N=C\c2ccc(OC(=O)c3cccc(F)c3)cc2)cn1 | – | – | – | – | –
COc1cccc(C=O)c1OCCCOc1cccc2cccnc12 | 33 | – | – | – | –
CCCCc1nc2ccccc2c(=O)n1NC(=O)c1c(O)c2ccccc2n(C)c1=O | – | – | – | -5.8 | –
Cc1ccc(N=C(NOCc2ccc(Cl)cc2Cl)c2nonc2N)c(C)c1 | – | -7.6 | – | – | –
